# An excerpt weighted towards active compounds, which were near 2.9% of everything screened.
# CAL PDZ FP-1: blocks peptide binding to the human CAL PDZ domain. Q9HD26. hit rate 0.92% among 300,000. inhibition, % at 24.9 µM. purified CAL PDZ, TMR-peptide fluorescence polarization, 1 h;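 active means mean inhibition of at least 30% with at least half of replicates also reaching 30%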;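 further: 0% = DMSO neutral control and 100% = excess unlabeled competitor peptide PRC23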
# CAL PDZ FP-2: inhibitors of human CAL PDZ peptide binding; Q9HD26; inhibition, % at 20 µM; hit rate 0.02% among 330,000; purified CAL PDZ, TMR-peptide fluorescence polarization, 1 h;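 active means highest replicate inhibition of at least 40%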;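 further: plate controls were DMSO neutral control wells for no effect and unlabeled competitor peptide control wells for full effect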
#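 Read-out basis: mP drop reported as inhibition | Assay system: Tagged CAL PDZ protein CerCALP, purified | Benchmarks: Unlabelled peptide for full inhibition, DMSO wells as neutral | Schedule: 1 h incubation at room temperature before polarization reading | Buffer or medium: Sodium phosphate/NaCl buffer pH 7.4 with TCEP, IgG, Thesit | Doses: Single point, 20 µM | Measured by: Fluorescence polarization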
# SIRT5 inh: inhibitors of human sirtuin-5 desuccinylase | Purified SirT5, succinyl-peptide AMC, trypsin-coupled fluorescence | inhibition, % at 15 µM | Q9NXA8 | AID 652115 | hit rate 1.1% among 330,000; in the data active means inhibition above about 15%
# ERAP1 HTS inh: inhibitors of human ERAP1 aminopeptidase | hit rate 0.15% among 340,000 | Q9NZ08 | recombinant ERAP1, Leu-AMC fluorescence, 60 min | AID 652197 | inhibition, % at 10.7 µM;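 active means mean replicate inhibition of at least 30%, or all replicates individually reaching that 30% level; inactive means mean below 30% and not every replicate reaching it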;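 further: 0% = neutral control wells and 100% = L-leucinethiol positive control wells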
# Target sequence (Q9NZ08 whole entry, looked up): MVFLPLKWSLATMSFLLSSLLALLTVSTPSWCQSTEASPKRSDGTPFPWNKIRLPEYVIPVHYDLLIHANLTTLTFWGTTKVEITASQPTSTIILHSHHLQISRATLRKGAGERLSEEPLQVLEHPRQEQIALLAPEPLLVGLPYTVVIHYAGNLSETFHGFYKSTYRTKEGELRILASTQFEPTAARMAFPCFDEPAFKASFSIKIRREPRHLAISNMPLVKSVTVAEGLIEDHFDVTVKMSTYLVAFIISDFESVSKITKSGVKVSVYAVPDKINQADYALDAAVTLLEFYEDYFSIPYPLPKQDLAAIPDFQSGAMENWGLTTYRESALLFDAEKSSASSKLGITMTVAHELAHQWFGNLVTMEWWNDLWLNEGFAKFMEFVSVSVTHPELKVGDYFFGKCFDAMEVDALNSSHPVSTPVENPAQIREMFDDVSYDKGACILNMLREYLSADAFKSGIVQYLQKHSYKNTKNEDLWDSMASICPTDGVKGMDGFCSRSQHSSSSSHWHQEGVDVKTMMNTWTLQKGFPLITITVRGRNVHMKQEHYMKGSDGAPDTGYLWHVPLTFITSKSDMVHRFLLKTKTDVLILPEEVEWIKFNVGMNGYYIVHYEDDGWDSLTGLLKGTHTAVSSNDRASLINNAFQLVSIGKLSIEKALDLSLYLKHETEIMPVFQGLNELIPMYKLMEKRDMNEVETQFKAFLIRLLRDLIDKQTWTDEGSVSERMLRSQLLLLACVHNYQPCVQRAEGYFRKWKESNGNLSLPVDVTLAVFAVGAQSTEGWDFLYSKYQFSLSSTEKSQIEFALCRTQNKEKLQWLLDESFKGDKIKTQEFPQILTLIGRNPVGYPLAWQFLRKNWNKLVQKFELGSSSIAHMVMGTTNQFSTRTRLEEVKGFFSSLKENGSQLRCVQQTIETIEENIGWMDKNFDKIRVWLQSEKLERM
# S100A4 inh HTS: inhibitors of human S100A4 binding to myosin IIA peptide | P26447 | S100A4/TAMRA-MyoIIA peptide fluorescence polarization | inhibition, % at 10.7 µM | hit rate 0.14% among 360,000;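 active means mean inhibition of at least 70% across replicates, with every replicate also reaching that level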
#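 Test system: S100A4 monomer protein. Medium: HEPES buffer with Ca2+, pH 7.2. Reagent: fluorescent myosin IIA peptide, 5 nM. Compound dosing: single-point compound testing. Timing: 5 min between mix addition and reading. Benchmarks: DMSO neutral and TFP positive wells.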
# DENV2 CPE rescue: DENV2-induced cell death inhibition; DENV2-infected cells, cytopathic effect rescue, plate reader; CPE inhibition, % at 9.99 µM; hit rate 1.7% among 350,000; in the data active means CPE inhibition above about 20%, passing the limit was not always enough; tested in BHK-21 cells;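 further: 0% = median of neutral control wells and 100% = median of positive control wells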
# Numbers without * were called inactive; ? = inconclusive; . = no result shown.
SMILES,CAL PDZ FP-1,CAL PDZ FP-2,SIRT5 inh,ERAP1 HTS inh,S100A4 inh HTS,DENV2 CPE rescue
COc1ccc(NC(=O)Nc2ccc3c(c2)C(=O)N([C@@H](C)CO)C[C@@H](C)[C@H](CN(C)Cc2ccncc2)O3)cc1,.,.,0,-1,-1,-2
Cc1ccc(F)cc1S(=O)(=O)N[C@@H]1CCN(Cc2ccc(OC(C)C)cc2)C1,.,.,0,0,-5,?
CN(C(=O)CC1C(=O)NCCN1Cc1ccccc1F)C1CCOCC1 (centres undefined),-2,-2,-6,1,-3,-3
CCOc1ccc(N)c(SSc2cc(OCC)ccc2N)c1,0,1,-1,38*,-4,-5
c1ccc(OCCOCCOc2ccccc2)cc1,.,-2,.,3,1,.
O=C(C[C@@H]1CC[C@H](NC(=O)Nc2ccc3c(c2)OCO3)[C@H](CO)O1)NCc1ccc(F)cc1,.,.,-4,-1,14,-3
C[C@H]1CN([C@@H](C)CO)S(=O)(=O)c2ccc(/C=C/c3ccccc3)cc2O[C@H]1CN(C)C(=O)C1CC1,.,.,15*,-2,-10,2
CCCCNC(=O)C1(C)CCN1C(=O)c1cc(-c2cccs2)oc1C (centres undefined),.,.,.,3,-3,33*
C[C@@H]1CN([C@@H](C)CO)C(=O)c2c(c3ccccc3n2C)-c2ccccc2CO[C@H]1CN(C)Cc1cccc2c1OCCCO2,.,.,7,2,-1,21*
Cc1ccc(S(=O)(=O)Nc2ccc3c(c2)C(=O)N([C@H](C)CO)C[C@H](C)[C@@H](CN(C)C(=O)Cc2ccccc2)OCCCC[C@@H](C)O3)cc1,.,.,4,3,-3,5
COc1ccc(S(=O)(=O)NC2CC3CCC2C3)cc1 (centres undefined),-3,0,2,-1,0,1
O=C1CCCN1CC(O)CS(=O)(=O)Cc1ccccc1 (centres undefined),46*,.,-3,1,-2,5
CCCCN(CC)CCNC(=O)Cn1cnc2sc(C)c(S(=O)(=O)N3CCOCC3)c2c1=O,-4,0,.,.,.,.
COc1ccccc1CNC(=O)C[C@@H]1C=C[C@@H](NC(=O)CN(C)C)[C@@H](CO)O1,.,.,1,3,11,-4
CC(Oc1ccc(Cl)cc1Cl)C(=O)NCCCN1CCOCC1 (centres undefined),.,0,2,4,-2,62*
Cc1cc(C(=O)COc2ccccc2Cl)c(C)n1-c1ccc2c(c1)OCO2,45*,-1,.,-3,1,3
C[C@@H]1CN([C@H](C)CO)C(=O)c2cc(NC(=O)Nc3ccc4c(c3)OCO4)ccc2O[C@@H](C)CCCCO[C@@H]1CN(C)C(=O)CCC(F)(F)F,.,.,3,1,57,-6
COc1ccc(NC(=O)Nc2ccc3c(c2)CC(=O)N([C@@H](C)CO)C[C@@H](C)[C@H](CN(C)S(=O)(=O)c2ccc(C)cc2)O3)cc1,.,.,13,-1,-7,4
C/C=C/c1ccc([C@H]2[C@H](CO)N(C(C)=O)[C@H]2CNC(=O)c2ccccc2)cc1,.,.,-1,-2,-2,-9
COCC(=O)Nc1ccc2c(c1)C(=O)N(C)C[C@H](OC)[C@@H](C)CN(CCC(F)(F)F)[C@@H](C)CO2,.,.,-11,2,-3,-7
CCOc1ccc(NC(=O)C2CC(=O)N(CCc3ccccc3)C2)cc1OC (centres undefined),1,-2,-1,-3,-20,89*
COc1cccc(S(=O)(=O)Nc2ccc3c(c2)OC[C@H](C)NC[C@@H](C)[C@@H](OC)CN(C)C3=O)c1,.,.,-1,4,-5,12
O=C(c1ccc2c(c1)OCO2)N1CC(=O)N2[C@H](CO)[C@H](c3ccc(-c4ccccc4)cc3)[C@@H]2C1,.,.,4,0,11,49*
O=C(CSc1ccc(-c2cccc([N+](=O)[O-])c2)nn1)N1CCCC1,65*,.,-5,1,5,2
CCCNC(=O)N1CC2(C1)CN(C(=O)Nc1ccc(F)cc1)[C@H](CO)c1[nH]c3cc(OC)ccc3c12,.,.,4,-1,10,23*
Cc1ccc(S(=O)(=O)Nc2ccc3c(c2)CC(=O)N([C@@H](C)CO)C[C@@H](C)[C@H](CN(C)C)O3)cc1,.,.,-4,2,7,18

# Screening data as filed in PubChem BioAssay.
